# This is a sample that favours compounds with a hit; in the whole collection about 1.4% have one here.
# Cardiac RTF inh: cardiac RTF calcium desensitization; 340,000 tested, 0.12% active; inhibition, % at 7.15 µM; P19429+P45379; IANBD-labeled cardiac RTF, Ca2+ fluorescence;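 active = inhibition above the mean inhibition of all tested compounds plus 3 SD, cut at about 17% in these data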;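 also: assay run at fixed EC70 calcium of 1.6 mM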
# Tn7 DDE FP: DD(E)-Tn7 binding inhibition, primary FP screen; P02675; AID 720508; inhibition, % at 8.3 µM; FP displacement of FITC-Tn7 peptide from fibrin DD(E); 0% = median of compound wells per plate; 370,000 tested, 0.13% active;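 active = inhibition above the mean of compounds falling within the control limits plus 3 SD of them, cut at about 14% in these data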
# Target sequence (P02675 whole entry, looked up): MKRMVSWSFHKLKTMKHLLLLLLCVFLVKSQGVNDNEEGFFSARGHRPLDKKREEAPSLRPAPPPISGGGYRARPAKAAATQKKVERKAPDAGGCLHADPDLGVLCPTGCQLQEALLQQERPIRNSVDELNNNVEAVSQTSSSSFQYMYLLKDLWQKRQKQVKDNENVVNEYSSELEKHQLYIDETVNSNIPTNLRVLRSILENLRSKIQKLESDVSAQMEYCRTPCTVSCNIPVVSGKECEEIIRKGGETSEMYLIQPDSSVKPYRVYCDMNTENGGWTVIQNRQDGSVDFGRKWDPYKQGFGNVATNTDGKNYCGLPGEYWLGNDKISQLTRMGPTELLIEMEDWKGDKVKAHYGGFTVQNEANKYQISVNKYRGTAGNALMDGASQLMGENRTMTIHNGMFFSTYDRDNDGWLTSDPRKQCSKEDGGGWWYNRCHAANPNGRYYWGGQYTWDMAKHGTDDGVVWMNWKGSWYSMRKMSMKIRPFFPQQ
#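 Test system: human clot-derived fibrin DD(E) complex / Quantity: 2 µM final DD(E) protein / Incubation: 10 min plus 3 h, room temperature / Measured by: fluorescence polarization / Benchmarks: high control of 10 µM Aha-Tn7 peptide / Replicates: singlicate testing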
# Tn6 DDE FP: DD(E)-Tn6 binding inhibition, primary FP screen | Fibrin DD(E) TRITC-Tn6 fluorescence polarization displacement | inhibition, % at 8.3 µM | 370,000 tested, 0.21% active;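 active = inhibition above a per-campaign cutoff: mean of compounds within control limits plus 3 SD, cut at about 15% in these data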
# cardiac RTF act: increases calcium sensitivity of human cardiac regulated thin filaments; activation, % at 7.2 µM; IANBD-labeled TnC RTF fluorescence at EC20 calcium; 0% EC20 calcium, 100% full calcium; AID 493008; 340,000 tested, 0.24% active;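 active = activation above the mean over all tested compounds plus 3 SD, cut at about 30% in these data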;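 also: rise in fluorescence read as greater calcium sensitivity of cardiac thin filaments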
# CRFBP-R2 block: CRF-BP/CRF-R2 complex antagonism. inhibition, % at 11.8 µM. 350,000 tested, 0.59% active. HEK293 CRF-R2/CRF-BP, CRF-induced calcium fluorescence;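 active = inhibition of the ligand-induced calcium signal above about 50% at the single tested concentration, limit read from the data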
# CRFBP-R2 agonist: agonists of human CRF-binding protein/CRF-R2 receptor complex. HEK293 CRF-R2/CRF-BP, calcium dye fluorescence (FLIPR); percent of saturating CRF peptide response. activation, % at 13.2 µM. 350,000 tested, 0.46% active. AID 588473;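 active = activation of at least 50%, plus an integration ratio under a set limit after plate pattern correction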
# Numbers stand for hits; 0 = inactive; - = no result shown; ! = not active in a repeat.
SMILES,Cardiac RTF inh,Tn7 DDE FP,Tn6 DDE FP,cardiac RTF act,CRFBP-R2 block,CRFBP-R2 agonist
COCOCCn1cc(CN2CCS(=O)(=O)N(Cc3ccc(-c4ccc(OC)c(OC)c4)cc3)C(CC(C)C)C2=O)nn1 (stereo not given),-,0,0,-,0,0
O=C(O)c1cccc(C(=O)O)c1S(=O)Cc1ccccc1 (stereo not given),-,0,0,-,-,-
Cc1ccc(S(=O)(=O)N(C)C)cc1NC(=O)c1sccc1Cl,0,0,0,0,0,0
Cc1ccccc1-n1c(O)c(/C=C/C=Nc2ccccc2)c(=O)[nH]c1=O,0,0,0,124,0,81
Cc1ncsc1C(=O)N1CCCC(C(=O)c2ccc3ccccc3c2)C1 (stereo not given),0,0,0,0,60,0
C=CCOc1ccc(C2C(C(=O)c3ccco3)=C(O)C(=O)N2c2nnc(C)s2)cc1 (stereo not given),0,0,0,0,83,0
CC(C)(C)S(=O)N1Cc2cc(C(=O)NCc3ccc4c(c3)OCO4)nc(-c3cccc(-c4cc5ccccc5o4)c3)c2[C@@H]1CCO (stereo not given in full),-,0,0,-,-,-
COc1ccc(NC(=S)NCc2ccco2)cc1,0,0,0,0,0,0
Cc1ccc(-n2nc(C)c(Sc3ccccc3[N+](=O)[O-])c2N)cc1,0,0,0,0,52,0
O=C1c2ccccc2C(=O)c2c(NCc3cccnc3)cccc21,0,0,0,0,0,0
O=[N+]([O-])c1ccc(/C=C/C2=NN(c3ccccc3)C(c3ccco3)C2)o1 (stereo not given),0,0,0,0,0,65.8
Cc1cc(C)nc(SCCCNCc2ccc(Br)cc2)n1,0,0,0,32,0,0
COc1cc(/C=C2\CCCc3c2nc2ccccc2c3C(=O)O)cc(Br)c1O,0,0,0,0,0,0
CC(=O)c1cccc(NC(=O)c2ccc(-n3cncn3)c3ccoc23)c1,-,0,0,-,-,-
CC(C)N(C(=O)C[n+]1ccsc1N)c1ccccc1,0,0,0,0,59,0
c1ccc2sc(N3CCN(Cc4nnnn4CC4CCCO4)CC3)nc2c1 (stereo not given),0,0,0,0,0,0
Cc1c(NC(=S)NC(=O)c2sc3ccccc3c2Cl)cccc1C(=O)O,0,0,0,0,0,0
c1ccc2c(c1)OCCOCCOCCOCCOCCOc1ccccc1OCCOCCOCCO2,0,0,0,0,99,60
CCCCOc1ccc(C(=O)NC2CCCCN(CC)C2=O)cc1 (stereo not given),-,0,0,-,-,-
COc1ccc(C2=CC(c3ccco3)n3ncnc3N2)cc1 (stereo not given),0,-,-,83,0,170
CN1CCC(N(CCc2ccccc2)C(=O)CCC(=O)O)CC1,0,0,0,35,0,0
CC(=O)Nc1ccc(NC(=O)c2nc(S(=O)(=O)Cc3ccccc3)ncc2Cl)cc1,0,0,0,0,0,0
O=C(CSc1nnc(-c2ccccc2)n1-c1ccc(Cl)cc1)NN=Cc1c[nH]c2ccccc12,-,0,0,-,-,-
COC(CNC(=O)[C@H](Cc1ccccc1)NC(C)(C)C(=O)NC1CCCCC1)OC,-,0,0,-,-,-
COC(=O)[C@]12C[C@H](CC(=O)NCc3cccs3)C(=O)N(Cc3ccc4c(c3)OCO4)C1=C[C@H](C(C)C)O[C@@H]2C1CC1,-,0,0,-,-,-
SMILES,Cardiac RTF inh,Tn7 DDE FP,Tn6 DDE FP,cardiac RTF act,CRFBP-R2 block,CRFBP-R2 agonist
Cc1ccc(-c2sc(-c3ccccc3)nc2CC(=O)Nc2ccccc2F)cc1,0,0,0,0,0,128
C/C(=N\Nc1cc(C)nc(-c2ccccc2O)n1)c1ccccc1,0,0,0,0,0,0
CC(=O)Nc1ccc(Nc2nc3ccccc3nc2NS(=O)(=O)c2ccc(Cl)c([N+](=O)[O-])c2)cc1,0,0,0,0,65,0
CCOc1ccc(N(CC(=O)NC2CCCCC2C)S(=O)(=O)c2c(C)noc2C)cc1 (stereo not given),0,0,0,0,0,0
CC1(C)CC(=O)C2=C(C1)OC(N)=C(C#N)C21CCN(Cc2ccccc2)CC1,0,0,0,32,0,0
O=C(NCc1cc(C(F)(F)F)ccc1Cl)c1cccc2c1C(=O)c1ccc(N3CCCCC3)cc1S2(=O)=O,0,0,0,0,0,53
CCOC(=O)[C@]12CCCCC/C=C\1N(Cc1ccc(OC)cc1)C(=O)[C@H]2CC(=O)N1CCCCC1,-,0,0,-,-,-
CSCCC(NC(=O)c1ccccc1)C(=O)N/N=C(\C)Cc1ccccc1 (stereo not given),0,0,0,0,0,0
S=C(Nc1ccc2c(c1)OCO2)Nc1ccccc1Cl,0,0,0,0,76.4,0
O=[N+]([O-])c1ccc(N/N=C/C=C/c2ccco2)cc1,0,0,0,0,0,95
COc1ccc(NC(=O)Cc2c(SC)c3ccccc3n2Cc2ccccc2)cc1,0,0,0,0,60,0
C/C(=N\Nc1cc(C)nc(-c2ccccc2)n1)c1cccc([N+](=O)[O-])c1,0,0,0,0,119,0
O=C(Nc1ccccc1)c1ccccc1OCc1cccc([N+](=O)[O-])c1,0,0,0,0,53,0
COc1ccc(OC)c(NC(=O)C2(C)CCN2CCc2ccccc2)c1 (stereo not given),-,0,0,-,-,-
COc1ccc(NS(=O)(=O)c2ccc(NC(C)=O)cc2)c(OC)c1,0,0,0,0,0,0
CC(C)C[C@H]1CN=C(Nc2ccccc2)N1CCc1ccc(F)cc1,0,0,0,0,0,110
COc1cc(C2C(C(=O)c3ccco3)=C(O)C(=O)N2c2cc(C)on2)cc(Br)c1O (stereo not given),0,0,0,0,80,0
Cc1ccc(CS(=O)(=O)c2ncc(Cl)c(C(=O)Nc3ccc(OC(F)F)cc3)n2)cc1,0,0,0,0,54,0
N#Cc1c(NC(=O)c2ccccc2)sc2c1CCCCC2,0,0,0,0,0,0
Cc1ccc(S(=O)(=O)CCC(=O)N2CCN(c3ccc(Cl)cc3)CC2)cc1,0,0,0,0,0,0
CC(=O)c1cc(C#N)c(Oc2ccc(Cl)cc2Cl)nc1C,0,0,0,0,55,0
O=C(Nc1cc(C(F)(F)F)ccc1Cl)C(Sc1n[nH]c(=O)[nH]c1=O)c1ccccc1 (stereo not given),0,0,0,0,0,0
Clc1ccc(-c2nnc3sc(-c4ccc(Br)o4)nn23)cc1,0,0,0,0,0,53
NNC(=S)NC1CCS(=O)(=O)C1 (stereo not given),-,0,0,-,108,0
O=C(NCCO)c1c(O)c2cccc3c2n(c1=O)CC3,0,0,0,0,56.4,0
COc1ccc(Oc2ccc(C(F)(F)F)cc2NC(=O)c2ccc(OC)cc2)cc1,0,0,0,0,52,0

# Screening results: PubChem BioAssay, several laboratories
